Results on one compound are retold here after ChEMBL document CHEMBL4428067, “Drug Discovery against Psoriasis: Identification of a New Potent FMS-like Tyrosine Kinase 3 (FLT3) Inhibitor, 1-(4-((1H-Pyrazolo[3,4-d]pyrimidin-4-yl)oxy)-3-fluorophenyl)-3-(5-(tert-butyl)isoxazol-3-yl)urea, That Showed Potent Activity in a Psoriatic Animal Model” (J Med Chem, 2016).

In test [1] the target is T1, Receptor-type tyrosine-protein kinase FLT3 (Mus musculus) (UniProt Q00342).
T1 sequence (whole entry): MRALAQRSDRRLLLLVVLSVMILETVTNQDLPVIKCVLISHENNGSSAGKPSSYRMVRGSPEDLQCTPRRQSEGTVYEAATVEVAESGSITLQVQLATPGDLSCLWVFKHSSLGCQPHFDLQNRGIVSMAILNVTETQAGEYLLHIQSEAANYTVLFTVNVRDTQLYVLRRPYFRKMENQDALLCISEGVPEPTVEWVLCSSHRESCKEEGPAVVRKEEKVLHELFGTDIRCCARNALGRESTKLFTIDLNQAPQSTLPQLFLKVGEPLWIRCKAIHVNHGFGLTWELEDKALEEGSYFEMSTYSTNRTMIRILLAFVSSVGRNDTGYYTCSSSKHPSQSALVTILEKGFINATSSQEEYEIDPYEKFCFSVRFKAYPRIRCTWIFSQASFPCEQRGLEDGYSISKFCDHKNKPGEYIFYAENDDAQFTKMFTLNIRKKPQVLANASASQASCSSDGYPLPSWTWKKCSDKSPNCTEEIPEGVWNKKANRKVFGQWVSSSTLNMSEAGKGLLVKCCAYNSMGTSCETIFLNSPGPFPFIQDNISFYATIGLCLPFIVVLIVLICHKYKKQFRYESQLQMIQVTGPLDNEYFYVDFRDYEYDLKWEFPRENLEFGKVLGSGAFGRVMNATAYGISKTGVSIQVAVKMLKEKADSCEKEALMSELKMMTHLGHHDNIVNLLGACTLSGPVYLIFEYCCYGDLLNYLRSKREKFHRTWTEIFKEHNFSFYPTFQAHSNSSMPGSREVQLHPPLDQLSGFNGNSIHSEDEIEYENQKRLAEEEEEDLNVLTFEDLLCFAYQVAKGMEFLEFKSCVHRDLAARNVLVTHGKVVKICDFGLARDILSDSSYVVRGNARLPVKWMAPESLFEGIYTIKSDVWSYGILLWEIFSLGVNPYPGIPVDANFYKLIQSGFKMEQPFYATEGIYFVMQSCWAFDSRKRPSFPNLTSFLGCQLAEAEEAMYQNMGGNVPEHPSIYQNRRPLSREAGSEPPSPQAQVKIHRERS
Briefly: Inhibition of FLT3 in Balb/c mouse BMDCs assessed as suppression of FLT3L-induced pDC formation measured as lower right quadrant cells level treated on day 9 post 9 days of FLT3L-stimulation measured after 24 hrs by CD11c PerCP and CD45R/B220 FITC staining based flow cytometric analysis (reference value: 2.8%). More on the design: scale not given: the % may be the effect or the level left. Summed up: (§1)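 BALB/c bone marrow cells were cultured at 1×10^6/ml with FLT3L in supplemented RPMI-1640 for 9 days. Compound in DMSO or 0.1% DMSO was added on day 9 for 24 h. Cells were stained for 30 min with CD11c PerCP plus B220 FITC (pDC: CD11c+ B220+) or MHC II FITC (mDC: CD11c+ MHC II+), then analysed by flow cytometry. Three independent experiments.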
In general terms: In flow cytometry, cells or beads pass a laser one at a time.

Test [2] is filed under the species Mus musculus. Briefly: Antipsoriatic activity in K14-VEGF transgenic mouse model of psoriasis assessed as lower left quadrant FLT3+/CD11c+/MHC-II+ mDC cells in psoriatic plaque lesion at 0.05% applied tropically over lesion for continuous 29 days by flow cytometric analysis (reference value: 35.2%).
Test [3] relates to BMDC. Briefly: Decrease in IL23 level in Balb/c mouse BMDCs at 10 nM treated on day 9 post 9 days of FLT3L-stimulation measured after 12 hrs by ELISA. The class given is functional, cell-based. Summed up: (§2)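 BALB/c bone marrow cells were plated at 1×10^6/ml in RPMI-1640 with 10% FCS, 10^-4 M 2-ME, pyruvate, antibiotics and FLT3L for 9 days. On day 9, compound in DMSO or 0.1% DMSO was added. After 12 h, supernatant IFN-γ and IL-23 were measured by ELISA. Three independent experiments.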
In general terms: In an ELISA, binding on a coated surface is turned into a signal by an enzyme label.

The species named for test [4] is Mus musculus. Briefly: Antipsoriatic activity in K14-VEGF transgenic mouse model of psoriasis assessed as upper left quadrant FLT3+/CD11c+/B220+ pDC cells in psoriatic plaque lesion at 0.05% applied tropically over lesion for continuous 29 days by flow cytometric analysis (reference value: 36.1%). The class given is functional.
Test [5] deals with T1, Receptor-type tyrosine-protein kinase FLT3 (Mus musculus). The experiment in a line: Inhibition of FLT3 in mouse BMDCs assessed as suppression of STAT5 phosphorylation at 10 and 100 nM treated on day 9 post 9 days of FLT3L-stimulation measured after 1 hr by Western blot analysis. Summed up: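 Bone marrow cells were cultured 9 days with FLT3L in supplemented RPMI-1640, then exposed to compound or 0.1% DMSO for 1 h on day 9. Whole cells were lysed and immunoblotted with rabbit antibodies to STAT3, STAT5, pSTAT3 and pSTAT5. Three independent experiments.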
For orientation: In western blotting, separated proteins are transferred to a membrane and probed.

For test [6], the species on record is Mus musculus. The experiment in a line: Antipsoriatic activity in K14-VEGF transgenic mouse model of psoriasis assessed as lower left quadrant FLT3+/CD11c+/MHC-II+ mDC cells in psoriatic plaque lesion at 0.05% applied tropically over lesion for continuous 29 days by flow cytometric analysis (reference value: 1.09%).
Test [7] is filed under the species Mus musculus. Briefly: Antipsoriatic activity in K14-VEGF transgenic mouse model of psoriasis assessed as decrease in CD54 expression in psoriatic lesion at 0.05% applied tropically over lesion for continuous 29 days by immunohistochemical analysis relative to vehicle control. More on the design: scale not given: the % may be the effect or the level left. It counts as functional. Summed up:
(§3)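 K14-VEGF mice were treated topically with 0.05% cream or vehicle for 29 days, n=3 per group. Ear skin was paraffin-embedded, cut into 4-µm sections and immunostained. Staining was quantified in 5 random fields, reported as mean ± SD.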

For test [8], the species on record is Mus musculus. The experiment in a line: Antipsoriatic activity in K14-VEGF transgenic mouse model of psoriasis assessed as lower left quadrant FLT3+/CD11c+/MHC-II+ mDC cells in psoriatic plaque lesion at 0.05% applied tropically over lesion for continuous 29 days by flow cytometric analysis (reference value: 0%).
For test [9], the species on record is Mus musculus. The experiment in a line: Antipsoriatic activity in K14-VEGF transgenic mouse model of psoriasis assessed as decrease in STAT3 phosphorylation in psoriatic lesion at 0.05% applied tropically over lesion for continuous 29 days by immunohistochemical analysis relative to vehicle control. It counts as functional. More on the design: scale not given: the % may be the effect or the level left. In outline:
as §3

Test [10] deals with BMDC. Briefly: Decrease in IFN-gamma level in Balb/c mouse BMDCs at 10 nM treated on day 9 post 9 days of FLT3L-stimulation measured after 12 hrs by ELISA. The class given is functional, cell-based. Summed up:
as §2

The target of test [11] is T1, Receptor-type tyrosine-protein kinase FLT3 (Mus musculus). The experiment in a line: Inhibition of FLT3 in Balb/c mouse BMDCs assessed as suppression of FLT3L-induced pDC formation measured as lower left quadrant cells level treated on day 9 post 9 days of FLT3L-stimulation measured after 24 hrs by CD11c PerCP and CD45R/B220 FITC staining based flow cytometric analysis (reference value: 36.5%). Further details: scale not given: the % may be the effect or the level left. In outline:
as §1

The species entered for test [12] is Mus musculus. Briefly: Antipsoriatic activity in K14-VEGF transgenic mouse model of psoriasis assessed as lower right quadrant DC cells expressing FLT3 and CD11c in psoriatic plaque lesion at 0.05% applied tropically over lesion for continuous 29 days by flow cytometric analysis (reference value: 8.88%). The class given is functional.

Each structure is given as a SMILES string. Activity calls are given as the source filed them. The calls are words filed in the database; no cut-off is given here.

Consider `CC(C)(C)c1cc(NC(=O)Nc2ccc(Oc3ncnc4[nH]ncc34)c(F)c2)no1`, for which the Activity in [1] is 4.63%; in the test listed under Mus musculus [2], 8.58%; in the test listed under Mus musculus [4], 9.6%; in the test listed under Mus musculus [6] it was 1.54%; in the test filed under Mus musculus [7], 87%; in the test filed under Mus musculus [8], 0%. In addition, the results for the Activity (in the test listed under Mus musculus [9]; in test [11]; in the test listed under Mus musculus [12]) were 64%, 47.2% and 2.1%, respectively. The inhibition entry (with BMDC [3]; in test [5]; in the test with BMDC [10]) was “Active” each time.
